Measurements published in ChEMBL document CHEMBL1146543, “New antimycobacterial and antimalarial 8,9-secokaurane diterpenes from Croton kongensis” (J Nat Prod, 2003).
Values after ≈ are worked out from the molar mass of the structure shown.

Experiments:
Plasmodium falciparum = assay: Antimalarial activity against multidrug-resistant Plasmodium falciparum K1 by [3H]hypoxanthine uptake; format: functional, organism-based
Procedure, shortened: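 Parasites kept in continuous in vitro culture (Trager–Jensen method); microculture radioisotope assay with growth read as [3H]-hypoxanthine uptake.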

Vero = assay: Cytotoxicity against african green monkey Vero cells; format: cell-based; settings: Chlorocebus sabaeus
Procedure, shortened: (§1)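 Colorimetric cytotoxicity assay run on Vero, KB and BC cell lines, with ellipticine as the reference compound. The result is reported as IC50.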

KB = assay: Cytotoxicity against human KB cells; format: functional, cell-based; procedure, shortened: as §1
[1] = Cytotoxicity against human BC cells; format: functional, cell-based; procedure, shortened: as §1
[2] = tested on: Mycobacterium tuberculosis; assay: Antimycobacterial activity against Mycobacterium tuberculosis H37Ra by Microplate Alamar Blue Assay; format: functional
Procedure, shortened: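 Microplate Alamar Blue assay with MIC as the endpoint; isoniazid and kanamycin sulfate were run as reference drugs.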

**Q.** For `C[C@@H]1CC[C@H]2[C@@H](C)C(=O)O[C@@H]3O[C@@]4(C)CC[C@@H]1[C@]32OO4` [ARTEMISININ], which IC50 (Plasmodium falciparum) is on record?
**A.** The IC50 was 0.001 µg/mL (≈ 0.00354 µM).

**Q.** For `Cc1c2ccncc2c(C)c2c1[nH]c1ccccc12` [ELLIPTECINE], which IC50 (Vero) is on record?
**A.** Its IC50 is 0.2 µg/mL (≈ 0.812 µM).

**Q.** What about the IC50 (KB) of the same molecule?
**A.** The IC50 was 0.2 µg/mL (≈ 0.812 µM).

**Q.** And the IC50 [1]?
**A.** The IC50 was 0.2 µg/mL (≈ 0.812 µM).

**Q.** Which MIC [2] does the source give for `NC[C@H]1O[C@H](O[C@H]2[C@H](O)[C@@H](O[C@H]3O[C@H](CO)[C@@H](O)[C@H](N)[C@H]3O)[C@H](N)C[C@@H]2N)[C@H](O)[C@@H](O)[C@@H]1O.O=S(=O)(O)O` [KANAMYCIN SULFATE] here?
**A.** Its MIC is 2 µg/mL.
